Experimental data from ChEMBL document CHEMBL5058577, “EUbOPEN Chemogenomics Library 2 (Multiplex)” (2022).

Test system: U2OS
Test: Multiplex assay against U2OS
Type: toxicity, cell-based
Conditions: human
In short: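 Hoechst33342, BioTracker Green Microtubule Cytoskeleton Dye, MitoTracker Red and Annexin V Alexa Fluor 680 were added to live cells at seeding, and imaging on a CQ1 microscope at 37°C and 5% CO2 followed compound addition. Gating by CellPathfinder machine learning separated cells into Hoechst high-intensity objects or normal cells, then normal cells into healthy, pyknosed or fragmented nuclei, then pyknosed cells into mitotic or apoptotic. Per cents of healthy-nucleus cells are reported for the tubulin, mitochondrial-mass and membrane-permeability phenotypes.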

[1] = 12 h, 1 µM, compound concentration 1 uM, replicate 1
[2] = 12 h, 1 µM, compound concentration 1 uM, replicate 2
[3] = 12 h, 10 µM, compound concentration 10 uM, replicate 1
[4] = 12 h, 10 µM, compound concentration 10 uM, replicate 2
[5] = 24 h, 1 µM, compound concentration 1 uM, replicate 1
[6] = 24 h, 1 µM, compound concentration 1 uM, replicate 2
[7] = 24 h, 10 µM, compound concentration 10 uM, replicate 1
[8] = 24 h, 10 µM, compound concentration 10 uM, replicate 2
[9] = 48 h, 1 µM, compound concentration 1 uM, replicate 1
[10] = 48 h, 1 µM, compound concentration 1 uM, replicate 2
[11] = 48 h, 10 µM, compound concentration 10 uM, replicate 1
[12] = 48 h, 10 µM, compound concentration 10 uM, replicate 2

In the case of O=C(NCCO)c1cccc(-c2cc(Nc3ccc(OC(F)(F)F)cc3)ncn2)c1, the “Population Apoptotic (%)” value [1] is reported as 64%, the “Population Fragmented Nuclei (%)” value [1] is reported as 13% and the “Population Healthy Nuclei (%)” value [1] is reported as 72%. The “Population Hoechst High Intensity Objects (%)” value [1] was 1%, the “Population Membrane Permeable-Phenotype (%)” value [1] was 3% and the “Population Mitochondria Different-Phenotype (%)” value [1] was 3%. The “Population Mitotic Cells (%)” value [1] was 35%, the “Population Normal (%)” value [1] was 98% and the “Population Pyknosed Nuclei (%)” value [1] was 13%. For the same compound, the “Population Tubulin-Different-Phenotype (%)” value [1] was 1%, the “Total Cell Count” value [1] was 213 and the “Population Apoptotic (%)” value [2] was 84%. For the same compound, the “Population Fragmented Nuclei (%)” value [2] was 15%, the “Population Healthy Nuclei (%)” value [2] was 73% and the “Population Membrane Permeable-Phenotype (%)” value [2] was 4%. The “Population Mitotic Cells (%)” value [2] was 15%, the “Population Pyknosed Nuclei (%)” value [2] was 10% and the “Population Tubulin-Different-Phenotype (%)” value [2] was 4%. The “Total Cell Count” value [2] was 128, the “Population Apoptotic (%)” value [3] was 84% and the “Population Fragmented Nuclei (%)” value [3] was 21%. The “Population Healthy Nuclei (%)” value [3] was 66%, the “Population Hoechst High Intensity Objects (%)” value [3] was 4% and the “Population Membrane Permeable-Phenotype (%)” value [3] was 9%. For the same compound, the “Population Mitochondria Different-Phenotype (%)” value [3] was 7%, the “Population Mitotic Cells (%)” value [3] was 15% and the “Population Normal (%)” value [3] was 95%. For the same compound, the “Population Pyknosed Nuclei (%)” value [3] was 12%, the “Population Tubulin-Different-Phenotype (%)” value [3] was 6% and the “Total Cell Count” value [3] was 274. For the same compound, the “Population Apoptotic (%)” value [4] was 100%, the “Population Fragmented Nuclei (%)” value [4] was 20% and the “Population Healthy Nuclei (%)” value [4] was 68%. For the same compound, the “Population Hoechst High Intensity Objects (%)” value [4] was 2%, the “Population Mitochondria Different-Phenotype (%)” value [4] was 15% and the “Population Mitotic Cells (%)” value [4] was 0%. For the same compound, the “Population Normal (%)” value [4] was 97%, the “Population Tubulin-Different-Phenotype (%)” value [4] was 3% and the “Total Cell Count” value [4] was 77. For the same compound, the “Population Apoptotic (%)” value [5] was 70%, the “Population Fragmented Nuclei (%)” value [5] was 16% and the “Population Healthy Nuclei (%)” value [5] was 73%. The “Population Hoechst High Intensity Objects (%)” value [5] was 1%, the “Population Membrane Permeable-Phenotype (%)” value [5] was 3% and the “Population Mitochondria Different-Phenotype (%)” value [5] was 3%. For the same compound, the “Population Mitotic Cells (%)” value [5] was 29%, the “Population Normal (%)” value [5] was 98% and the “Population Pyknosed Nuclei (%)” value [5] was 9%. The “Population Tubulin-Different-Phenotype (%)” value [5] was 2%, the “Total Cell Count” value [5] was 256 and the “Population Apoptotic (%)” value [6] was 86%. The “Population Fragmented Nuclei (%)” value [6] was 20%, the “Population Healthy Nuclei (%)” value [6] was 69% and the “Population Membrane Permeable-Phenotype (%)” value [6] was 7%. For the same compound, the “Population Mitochondria Different-Phenotype (%)” value [6] was 5%, the “Population Mitotic Cells (%)” value [6] was 13% and the “Population Tubulin-Different-Phenotype (%)” value [6] was 4%. For the same compound, the “Total Cell Count” value [6] was 156, the “Population Apoptotic (%)” value [7] was 82% and the “Population Fragmented Nuclei (%)” value [7] was 22%. For the same compound, the “Population Healthy Nuclei (%)” value [7] was 64%, the “Population Hoechst High Intensity Objects (%)” value [7] was 4% and the “Population Membrane Permeable-Phenotype (%)” value [7] was 6%. For the same compound, the “Population Mitochondria Different-Phenotype (%)” value [7] was 3%, the “Population Mitotic Cells (%)” value [7] was 17% and the “Population Normal (%)” value [7] was 95%. The “Population Pyknosed Nuclei (%)” value [7] was 12%, the “Population Tubulin-Different-Phenotype (%)” value [7] was 1% and the “Total Cell Count” value [7] was 344. The “Population Apoptotic (%)” value [8] was 100%, the “Population Fragmented Nuclei (%)” value [8] was 15% and the “Population Healthy Nuclei (%)” value [8] was 78%. For the same compound, the “Population Hoechst High Intensity Objects (%)” value [8] was 1%, the “Population Membrane Permeable-Phenotype (%)” value [8] was 12% and the “Population Mitochondria Different-Phenotype (%)” value [8] was 13%. For the same compound, the “Population Mitotic Cells (%)” value [8] was 0%, the “Population Normal (%)” value [8] was 98% and the “Population Pyknosed Nuclei (%)” value [8] was 5%. The “Population Tubulin-Different-Phenotype (%)” value [8] was 4%, the “Total Cell Count” value [8] was 96 and the “Population Apoptotic (%)” value [9] was 88%. The “Population Fragmented Nuclei (%)” value [9] was 15%, the “Population Healthy Nuclei (%)” value [9] was 75% and the “Population Hoechst High Intensity Objects (%)” value [9] was 2%. The “Population Membrane Permeable-Phenotype (%)” value [9] was 6%, the “Population Mitochondria Different-Phenotype (%)” value [9] was 3% and the “Population Mitotic Cells (%)” value [9] was 11%. The “Population Normal (%)” value [9] was 97%, the “Population Pyknosed Nuclei (%)” value [9] was 8% and the “Population Tubulin-Different-Phenotype (%)” value [9] was 4%. The “Total Cell Count” value [9] was 417, the “Population Apoptotic (%)” value [10] was 96% and the “Population Fragmented Nuclei (%)” value [10] was 20%. For the same compound, the “Population Healthy Nuclei (%)” value [10] was 65%, the “Population Membrane Permeable-Phenotype (%)” value [10] was 9% and the “Population Mitochondria Different-Phenotype (%)” value [10] was 4%. The “Population Mitotic Cells (%)” value [10] was 3%, the “Population Pyknosed Nuclei (%)” value [10] was 14% and the “Population Tubulin-Different-Phenotype (%)” value [10] was 6%. The “Total Cell Count” value [10] was 206, the “Population Apoptotic (%)” value [11] was 92% and the “Population Fragmented Nuclei (%)” value [11] was 18%. For the same compound, the “Population Healthy Nuclei (%)” value [11] was 72%, the “Population Hoechst High Intensity Objects (%)” value [11] was 3% and the “Population Membrane Permeable-Phenotype (%)” value [11] was 8%. For the same compound, the “Population Mitochondria Different-Phenotype (%)” value [11] was 3%, the “Population Mitotic Cells (%)” value [11] was 7% and the “Population Normal (%)” value [11] was 96%. The “Population Pyknosed Nuclei (%)” value [11] was 9%, the “Population Tubulin-Different-Phenotype (%)” value [11] was 6% and the “Total Cell Count” value [11] was 473. The “Population Apoptotic (%)” value [12] was 91%, the “Population Fragmented Nuclei (%)” value [12] was 26% and the “Population Healthy Nuclei (%)” value [12] was 64%. For the same compound, the “Population Hoechst High Intensity Objects (%)” value [12] was 2%, the “Population Membrane Permeable-Phenotype (%)” value [12] was 5% and the “Population Mitochondria Different-Phenotype (%)” value [12] was 7%. For the same compound, the “Population Mitotic Cells (%)” value [12] was 8%, the “Population Normal (%)” value [12] was 97% and the “Population Pyknosed Nuclei (%)” value [12] was 8%. For the same compound, the “Population Tubulin-Different-Phenotype (%)” value [12] was 1% and the “Total Cell Count” value [12] was 143.
